# Source: PubChem
# ALR H2O2 inh: blocks human ALR sulfhydryl oxidase activity | inhibition, % (no concentration beside the values) | AID 485317 | purified ALR, DTT oxidation, H2O2 HRP-luminol luminescence | 3.8% of 290,000 active | P55789;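 active means mean replicate inhibition above about 79%, with every replicate also reaching it, limit read from the data; inconclusive means only one of the two criteria met; inactive means mean below limit and not every replicate reaching it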
# Target sequence (P55789 whole entry, looked up): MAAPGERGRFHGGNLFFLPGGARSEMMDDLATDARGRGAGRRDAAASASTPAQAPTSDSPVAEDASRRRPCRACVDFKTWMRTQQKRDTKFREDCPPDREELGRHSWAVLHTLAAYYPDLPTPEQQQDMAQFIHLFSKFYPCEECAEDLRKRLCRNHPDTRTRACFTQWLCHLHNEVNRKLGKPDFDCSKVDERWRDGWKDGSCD
# T cell modulator: T cell immune modulators affecting CD8 T cell-vesicle binding; 0.068% of 330,000 active; AID 2052; response (vesicle binding), % at 7 µM; 2C CD8+ T cell-vesicle binding, flow cytometry; active compounds read low;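 active means response, share of CD8 T cells binding vesicles, and their 90th percentile fluorescence all below set limits, cut at about 80% in these data, passing the limit was not always enough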;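 further: values below 100% mean blocked vesicle binding to the CD8+ T cells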
#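 Incubation: binding step 1.5 h, 37 °C, antibody labelling 20 min, ice; system: murine 2C transgenic CD8+ T lymphocytes; technique: cytometric PE anti-B7-1 and Alexa647 anti-CD8 signals after 1% paraformaldehyde fixation; also added: QL9-charged Drosophila Ld/ICAM-1/B7-1 vesicles; control set: naked versus QL9-loaded vesicles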
# N-glyco inh: N-linked glycosylation inhibition; D54 ERlucT glycosylation luciferase reporter, 24 h; percent of 100 nM tunicamycin response; reporter increase, % at 12.5 µM; 0.23% of 360,000 active; AID 588692;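 active means mean luciferase reporter signal, scaled so untreated is 0 and the glycosylation-blocking control 100, at or above a set limit in every replicate; inconclusive means mean reaches the limit but not every replicate does; inactive means mean below the limit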;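 further: luciferase carries N-glycosylation sites so blocking glycosylation raises the light; 0% = median of neutral control wells and 100% = median of 100 nM tunicamycin wells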
# * marks the source's active call; other numbers are inactive results; i = inactive; ? = inconclusive; / = no result given; ! = not confirmed by another sample. The full list was thinned out, with hits kept by preference.
SMILES,ALR H2O2 inh,T cell modulator,N-glyco inh
O=c1cc(SCc2ccccc2)nc[nH]1,/,/,1
O=c1oc2ccccc2c(Nc2ccc(O)cc2)c1[N+](=O)[O-],94*,181,-1
COc1ccc(OC)c(C2=Nn3c(nnc3-c3ccco3)SC2)c1,1,201,3
CC(=O)NC1C(=O)N=C(SCC(=O)NC(C)c2ccccc2)NC1=O (configuration not stated),8,493,3
COCCNc1nc(NCc2ccc(NC(C)=O)cc2)c2sc(-c3ccccc3)cc2n1,/,/,-4
O=C(c1ccc2[nH]ccc2c1)N1CCCC(Nc2ccccc2)C1 (configuration not stated),99*,302,2
Cc1cc(Br)ccc1NC(=O)CN(C)Cc1cccs1,/,156,-2
Cc1ccsc1/C=N/Nc1cccc(C(=O)O)c1,60,349,-11
Cc1ccc(S(=O)(=O)N(C)C[C@@H]2Oc3ccc(NC(=O)CCC(F)(F)F)cc3CC(=O)N([C@@H](C)CO)C[C@@H]2C)cc1,-4,549,33*
CSc1nc2ccc3nc(NC(=O)c4cccs4)sc3c2s1,1,413,-2
Cc1ccc2c(c1)c1c3n2CCN(CCC#N)C3CCC1 (configuration not stated),/,/,1
Cc1ccc(-c2cn(-c3ccccc3F)c(=S)[nH]2)cc1,72,30,0
Cc1nc(S(=O)(=O)c2ccc(Cl)cc2)c(N(C)C)o1,8,396,0
Cc1ccc(Sc2ncccc2COC(=O)NC(C)C)cc1,/,820,-4
CC(C)CN(Cc1cc(=O)oc2cc3c(cc12)CCCC3)CC(C)C,-11,76*,-9
CCCC(C)NC(=O)Cc1ccc(Br)cc1 (configuration not stated),95*,363,2
CCOC(=O)c1ccc(S(=O)(=O)NCCN(CC)CC)cc1,-7,560,-2
Cc1ccc2nsnc2c1NC(=O)c1ccc(-c2cc(Cl)ccc2Cl)o1,-7,201,129*
Oc1ccc(/C=N/Nc2ncnc3c2ncn3Cc2ccccc2)cc1O,96*,385,-4
CCCn1c(N)c(N(CCOC)C(=O)c2cc(S(=O)(=O)N3CCCCCC3)ccc2OC)c(=O)[nH]c1=O,-3,380,1
O=C(Nc1ccc(Cc2nc3ccccc3s2)cc1)c1ccncc1,-6,293,-3
O=C1CC(N2CCN(c3ccc(O)cc3)CC2)C(=O)N1c1ccc2c(c1)OCO2 (configuration not stated),99*,278,0
c1ccc(Cc2nnc(Sc3ccccc3)c3ccccc23)cc1,-4,/,36*
CCCCn1c(NCc2ccc(N(C)C)cc2)nc2ccccc21,88*,181,-3
COc1ccc(NC(=S)Nc2ccc3snnc3c2)cc1,97*,217,-2
SMILES,ALR H2O2 inh,T cell modulator,N-glyco inh
CN1CCN(S(=O)(=O)c2cccc(C(=O)Nc3cccc([N+](=O)[O-])c3)c2)CC1,-6,243,2
CCOc1ccc(-c2nnc(SCC(=O)Nc3ccc4c(c3)c3ccccc3n4CC)n2N)cc1,5,733,73*
Nc1ccccc1SCc1cn2cccnc2n1,98*,421,0
COc1cc(/C(C)=N/N2CCN(c3ccccc3OC)CC2)ccc1O,99*,234,-1
CCc1nc(SCC(=O)Nc2ccc(C(=O)O)cc2)n[nH]1,99*,332,1
COc1ccc(-c2nc(CSCC(=O)N3CCN(C(=O)c4ccco4)CC3)c(C)o2)cc1OC,99*,166,2
CC(c1nc2ccccc2n1Cc1ccccc1)N1CCCCC1 (configuration not stated),-9,249,-4
CC(NC(=O)c1cc2cc(Br)ccc2oc1=N)c1ccccc1 (configuration not stated),-9,0,12
CCN(CC)S(=O)(=O)c1ccc(N2CCCCC2)c(NC(=O)C2CCN(C(=O)c3ccc(F)cc3)CC2)c1,-18,918,1
Cc1ccc(NC(=O)CCC(=O)NNC(=O)Nc2cccc(Cl)c2)c(C)c1,-17,257,/
Cc1cc(C)c(NC(=O)CN(C)C(C)C(=O)N2CCc3ccccc32)c(C)c1 (configuration not stated),-19,323,5
CCOC(=O)C1CCCN(S(=O)(=O)c2cc3[nH]c(=O)c(=O)[nH]c3cc2C)C1 (configuration not stated),-38,115,1
C/C(CC(=O)Nc1cc(C)ccn1)=N\NC(=O)c1cccc(C)c1O,26,144,-2
Cc1cccc(C)c1NC(=O)c1nc(S(=O)(=O)Cc2ccccc2)ncc1Cl,97*,687,-18
CCC(=O)Nc1c(C)nn(-c2ccc(C)c(C)c2)c1C,-4,315,-2
CC1c2[nH]c3ccccc3c2CCN1C(=O)Nc1ccccc1 (configuration not stated),50,189,1
CC(=O)C(Sc1nccc(-c2cccs2)n1)C(C)=O,98*,126,1
COc1ccc(N2C(=O)CC(Nc3ccc(C)cc3)C2=O)cc1 (configuration not stated),-14,253,2
C/C(=N\NC(=S)NCc1ccccc1)c1ccc(C)o1,3,139,1
Nc1c2ccccc2nc2ccccc12,-5,302,33*!
Cc1cc(C(=O)N2CCCC(Nc3ccc(F)cc3)C2)c(C)o1 (configuration not stated),?,411,2
C/C(=N/NS(=O)(=O)c1ccc(Cl)cc1)c1ccc2c(c1)OCO2,40,i,2
O=c1ccc(-c2ccc(S(=O)(=O)Nc3ccc(F)cc3)s2)n[nH]1,-3,178,1
O=C(Cn1cccc1C(=O)c1ccccc1)NCCc1ccc(Cl)cc1,-2,476,0
O=C(O)C1Cc2ccccc2CN1S(=O)(=O)c1ccccc1 (configuration not stated),-2,169,0
SMILES,ALR H2O2 inh,T cell modulator,N-glyco inh
COc1ccccc1CNC(=O)Cn1c(=O)c2cccn2c2cccnc21,0,287,1
CC(C)C1C(=O)N(Cc2cn(CC3CCCCC3)nn2)CCS(=O)(=O)N1Cc1ccc(-c2ccc(Cl)nc2)cc1 (configuration not stated),/,/,-2
N#C/C(=C\c1ccc(F)c(Br)c1)C(=O)NC1CC1,1,282,4
O=C(NCc1ccc2c(c1)OCO2)c1cc(-c2ccccc2Cl)on1,-7,56,0
COCc1c(C(=O)OCC(=O)N(C)C2CCS(=O)(=O)C2)oc2ccccc12 (configuration not stated),-2,243,0
S=C(NCC1CCCO1)c1ccc(Br)cc1 (configuration not stated),-40,257,1
CCCOC(c1ccccc1)(c1ccc(C(F)(F)F)cc1)C(Oc1nc(C)cc(C)n1)C(=O)O (configuration not stated),96*,154,1
O=C1[C@@H](Oc2ccccc2)[C@@H](c2cccnc2)N1c1ccccc1,/,/,6
CCOC(=O)c1cnc2ccccc2c1NCCO,-10,461,3
Cc1ccc(NC(=O)Nc2ccc3c(c2)nnn3C)cc1C,-1,274,5
Cc1ccc(/C=N/Nc2ncc(Cl)cc2Cl)s1,1,214,0
c1ccc(-c2cc3c(N4CCOCC4)ncnc3s2)cc1,97*,314,-6
C/C(=N\O)c1ccc(Cl)c(Cl)c1,-2,274,/
CN(C)c1ccc(NC(=O)COC(=O)CCC(=O)c2ccc(F)cc2)cc1,97*,500,8
